TROY signal inh – inhibitors of TROY-driven NF-kB signaling, primary screen, Q293 LMP1-TROYcd cells, NF-kB luciferase, uHTS; AID 1347056, 2019; Q293 LMP1-TROYcd NF-kB luciferase reporter, 4 h; 0.98% of 360,000 active; inhibition, % at 10 µM;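 active = compounds whose plate-normalised and pattern-corrected inhibition of the luciferase reporter signal at the single screening dose is 50% or more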
FN deposit inh – inhibitors of fibronectin matrix deposition, primary screen, AH1F cells, Alexa488-fibronectin fluorescence, plate reader | inhibition, % at 12.6 µM | AID 743247, 2014 | AH1F fibroblasts, overnight | 0.086% of 350,000 active;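 active = mean inhibition across replicates of 30% or more, regardless of how many single replicates reach that level; inconclusive = mean under 30% yet at least half of replicates reach 30%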;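 note: positive control wells lacked labelled fibronectin entirely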
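material = AH1F fibroblast monolayer depositing Alexa488-labelled fibronectin into matrix | amount = 10000 AH1F cells/well | buffer or medium = DMEM plus 2% serum, read in PBS | incubation = 1 h cell adhesion before compound, then overnight fibronectin incubation | detection = fluorescence at 485 nm excitation, 525 nm emission | evaluation = percent inhibition as loss of matrix-bound fibronectin fluorescence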
EWS-Fli block – EWS/Fli-driven NR0B1 reporter inhibitors, primary screen, A673 cells, NR0B1 luciferase, luminescence, MLPCN library; viability-normalised; inhibition, % at 12.6 µM; 0.67% of 350,000 active; AID 651661, 2012;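 active = mean inhibition of at least 50% after viability correction, with every replicate also passing that limit; inconclusive = mean reaches 50% but only one of two replicates passes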;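 note: firefly luciferase signal divided by Alamar Blue viability fluorescence both relative to DMSO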
XiGFP reactiv – activators of inactive X chromosome reactivation, primary screen, imaging, XiGFP fibroblasts, GFP high-content imaging, set 2; XiGFP mouse fibroblasts, % GFP-positive cells imaging, 3 d; cells co-treated with 5-aza-dC sensitizer; scaled so ellipticine positive control = 100%; activation, % at 7.58 µM; 0.055% of 360,000 active;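 active = mean normalized replicate activation at least 10% and every replicate at or above 10%; inconclusive = only one of the two criteria met; inactive = mean below 10% and not all replicates reach 10%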;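 note: 0% = median of on-plate neutral control wells and 100% = ellipticine 6 µM median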
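System: SV40-immortalized XiGFP fibroblast cells, line 68-5-11 / Incubation: 3-day compound exposure, then 15 min fixation at room temperature / Compound: single concentration per compound, delivered by pin transfer / Buffer or medium: DMEM plus 5-aza-dC sensitizer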
LGR2 inh – inhibitors of bursicon-induced LGR2 CRE-luciferase signal, primary screen, cell-based, HEK293, CRE-luciferase reporter, bursicon stimulation; inhibition, % at 9.99 µM; 0.35% of 380,000 active; bursicon-stimulated, 4 h; Drosophila bursicon receptor LGR2 (rickets); AID 720647, 2013;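 active = drop in luminescence signal, shown as inhibition above about 50% in the replicate tests, limit read from the data, passing the limit was not always enough; inconclusive = probably only some replicates passing the limit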;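 note: agonist challenge used bursicon conditioned medium at about half maximal strength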
TWEAK-Fn14 inh – inhibitors of TWEAK-Fn14 signaling, primary screen, luciferase reporter cells, uHTS. 2% of 360,000 active. inhibition, % at 10 µM. TWEAK-stimulated Fn14 reporter cells, luciferase luminescence, 8 h; in the data active = inhibition above about 50%
An asterisk follows results filed as active; ? = inconclusive; · = no result shown. The list is not random: actives were taken first. Their share in the collection is about 2.3%.

SMILES	TROY signal inh	FN deposit inh	EWS-Fli block	XiGFP reactiv	LGR2 inh	TWEAK-Fn14 inh
COc1cccc(CN(C)C[C@@H]2OCc3ccccc3-c3c(n(C)c4ccccc34)C(=O)N([C@H](C)CO)C[C@@H]2C)c1	·	-5.4	2.3	-1.4	5.8	·
COc1cccc(/C=C2\SC(=S)N(CCCC(=O)Nc3cc(C)on3)C2=O)c1	2.0	-2.8	48.5	-0.2	4.1	-36.1
CCOC(=O)c1sc(NC(=O)Nc2ccccc2F)nc1C	82.1*	0.3	·	-0.1	?	94.1*
CNC[C@@H]1Oc2ncc(-c3ccccc3C)cc2C(=O)N([C@H](C)CO)C[C@@H]1C	·	·	3.4	0.0	-4.8	·
Cc1ccc(C(=O)Nc2ncc(C)s2)s1	16.4	1.6	3.8	0.1	-3.2	57.3*
C[C@@H]1CN([C@@H](C)CO)C(=O)Cc2cc(N(C)C)ccc2O[C@H]1CN(C)S(C)(=O)=O	·	-0.9	-3.0	0.1	-10.0	·
COc1ccc(N=Nc2ccc3ccccc3c2)c(O)c1	62.8*	0.2	33.2	0.0	60.5*	80.9*
CN(C)C(=O)C[C@H]1C=C[C@@H](NC(=O)Nc2cccc(F)c2)[C@@H](CO)O1	·	-4.5	2.9	0.0	20.2	·
CCOC(=O)N1C(=O)[C@@](c2ccc(Cl)cc2)(C(C)C)N1C(=O)OCC	35.5	-15.1	10.5	0.2	?	76.3*
N#Cc1ccc(CSc2nc(N)cc(=O)[nH]2)cc1	17.7	-3.2	10.4	0.0	-6.2	71.7*
O=C(NCc1cccnc1)/C(=C/c1ccc(-c2ccc(Cl)cc2)o1)S(=O)(=O)c1ccccc1	75.8*	·	69.0*	·	99.0*	100.3*
CC[C@@H]1C/C=C\C[C@H](c2ccc(F)cc2)NC(=O)CCC(=O)N1	·	-6.6	·	0.1	·	·
C[C@@H]1CCCCO[C@@H](CN(C)CC2CCCCC2)[C@H](C)CN([C@H](C)CO)C(=O)c2cc(NC(=O)Nc3cccc4ccccc34)ccc2O1	·	·	90.0*	-1.1	10.2	·
C[C@H](CO)N1C[C@H](C)[C@@H](CN(C)C(=O)c2cccc(F)c2)Oc2cc(C#CC3CCCC3)ccc2S1(=O)=O	·	·	29.7	-0.9	27.2	·
CN(C)c1ccc(N=Nc2ccc3ncccc3c2)cc1	19.2	-20.8	10.3	0.2	62.4*	51.9*
C[C@@H]1CN([C@@H](C)CO)C(=O)c2cc(C#CC3(O)CCCC3)cnc2O[C@@H]1CN(C)C(=O)Cc1ccncc1	·	·	-1.3	-0.3	11.4	·
CCCNC(=O)C[C@H]1CC[C@H]2[C@H](COc3ccc(NC(=O)Nc4ccccc4)cc3C(=O)N2C)O1	·	-1.3	-3.1	0.0	-5.6	·
S=C1Cc2ccccc2N1	22.3	2.8	65.5*	-0.1	24.1	72.3*
Nc1nc(C(=O)N2CCOCC2)nn1S(=O)(=O)c1ccc(Cl)cc1	3.2	-7.3	·	·	·	-6.2
CCN(c1ccccc1)S(=O)(=O)c1cc(C(=O)Nc2ccc(F)c(F)c2)ccc1F	63.3*	7.3	15.3	0.0	·	80.4*
O=C(CN1c2ccccc2Sc2ccccc21)NNC(=O)Nc1ccc(Cl)cc1	31.0	1.0	4.2	0.1	·	11.0
Cc1ccc(NS(=O)(=O)c2cc(NC(=O)c3ccc4c(c3)NC(=O)CS4)ccc2C)c(C)c1	63.9*	13.7	13.6	-0.1	23.7	72.1*
CC(OC(=O)c1ccc(O)cc1)C(=O)Nc1nc(-c2ccccc2)cs1 (stereo unspecified)	41.6	-1.0	-24.6	0.1	-2.0	55.1*
O=C(NNc1ccc(F)cc1F)c1c(F)cccc1Cl	-11.2	-8.1	3.0	-0.1	-3.9	57.8*
C[C@H](CO)N1C[C@H](C)[C@@H](CN(C)C(=O)c2ccccc2)OCCCC[C@H](C)Oc2ccc(NS(=O)(=O)c3ccc(F)cc3)cc2C1=O	·	·	5.0	-0.7	-6.9	·
SMILES	TROY signal inh	FN deposit inh	EWS-Fli block	XiGFP reactiv	LGR2 inh	TWEAK-Fn14 inh
Cc1noc(C)c1S(=O)(=O)N(C)C[C@H]1Oc2ccc(NS(=O)(=O)c3cccs3)cc2C(=O)N([C@@H](C)CO)C[C@H]1C	·	·	12.1	-1.2	1.7	·
CCC(=O)N1C[C@H](C)[C@@H](OC)CN(C)C(=O)c2cc(NC(=O)c3cc(C)on3)ccc2OC[C@@H]1C	·	-0.3	-2.7	0.2	-2.9	·
CSc1nccn1C(=O)c1ccccc1[N+](=O)[O-]	-9.3	-3.5	-5.5	0.0	6.1	107.8*
CO[C@H]1CN(C)C(=O)c2ccc(NC(=O)NC(C)C)cc2OC[C@H](C)N(C)C[C@@H]1C	·	-11.2	·	0.2	6.5	·
C[C@@H]1CCCCO[C@H](CN(C)C(=O)c2ccncc2)[C@H](C)CN([C@H](C)CO)C(=O)c2cc(N(C)C)ccc2O1	·	·	-7.6	0.0	12.0	·
Brc1ccc2ncnc(Nc3cccc4ccccc34)c2c1	34.2	·	·	·	17.6	60.7*
NNC(=O)CCN1CCCCC1	70.2*	4.1	6.0	0.0	3.6	86.0*
CCOC(=O)c1nc(C)nc(Sc2n[nH]c(-c3cc(C(F)(F)F)cc(C(F)(F)F)c3)n2)c1C	59.0*	-3.0	13.3	0.0	·	-41.0
c1ccc2sc(Sc3ncnc4sccc34)nc2c1	17.1	-9.4	-24.1	0.0	-25.6	82.7*
CC1CCCN(C(=O)c2ccc(S(=O)(=O)N3CCC(c4nc5ccccc5s4)CC3)cc2)C1 (stereo unspecified)	51.9*	-6.7	·	·	·	56.7*
Cc1c(N=C/C=C2/N(C)c3ccccc3C2(C)C)c(=O)n(-c2ccccc2)n1C	9.3	·	8.9	0.4	0.6	-0.4
O=C(NCc1ccc(F)cc1)[C@@H]1[C@@H](CO)[C@@H]2Cn3c(ccc(-c4cccnc4)c3=O)[C@H]1N2	·	·	0.6	0.0	2.6	·
COc1ccc(N=Cc2sc3ccccc3c2Cl)cc1	67.0*	·	·	·	·	71.3*
CCCOc1ccc(/C=N/Nc2ccccc2[N+](=O)[O-])c(O)c1	90.5*	-3.8	23.1	0.1	·	98.2*
C[C@@H]1CN([C@H](C)CO)C(=O)c2ccccc2-c2ccccc2CO[C@@H]1CN(C)S(=O)(=O)c1ccccc1C#N	·	-3.6	7.0	-0.5	35.2	·

Screening data: PubChem, several laboratories
